What was measured:
[1] = folding enthalpy; higher = less favourable; fluorescence melt of hairpins on a sequencing array, two-state fit; details: sodium 0.088 M
Outline: (§1)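 Melting temperature and folding enthalpy were obtained by bootstrapped two-state fitting. Fits used Cy3 fluorescence of library hairpins with annealed Cy3 and quencher oligos on a sequenced MiSeq flow cell, imaged in 50 mM Na-HEPES pH 8.0, 25 mM NaCl in 2.5 °C steps up to 60 °C and normalised to pre-quench Cy3 and control constructs. Four replicates were combined by inverse-variance weighting, and fitted temperatures were raised by 9.35 °C to match UV melts.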

[2] = melting temperature; fluorescence melt of hairpins on a sequencing array, two-state fit, raised by 9.35 °C to match UV melts; details: sodium 0.088 M
Outline: as §1

Row | Sequence | folding enthalpy [1] | Tm [2]
1 | GTAGTGCGAAAGCATAC (((.(((....)))))) | -12.6 kcal/mol | 40.5 °C
2 | GTAGTGGGAAACCACTGC (.(((((....))))).) | -19.4 kcal/mol | 50.6 °C
3 | GTAGTGGGAAACCATTGC (.(.(((....))).).) | -10.3 kcal/mol | 24.3 °C
4 | GTAGTGGGAAACTACTAC (((((.(....).))))) | -31.7 kcal/mol | 47.5 °C
5 | GTAGTTCGAAAGAAGTAC (((.(((....))).))) | -25 kcal/mol | 46 °C
6 | GTAGTTGGAAACAACTGC (.(((((....))))).) | -18 kcal/mol | 47.6 °C
7 | GTAGTTGGAAACAATTAC (((.(((....))).))) | -23.4 kcal/mol | 34.2 °C
8 | GTAGTTGGAAACGATTAC (((.(.(....).).))) | -13.7 kcal/mol | 30.9 °C
9 | GTATAAGGAAACTTGTAC (((.(((....))).))) | -17.1 kcal/mol | 31.5 °C
10 | GTATACCGAAAGGTCTAC (((.(((....))).))) | -22.4 kcal/mol | 40.7 °C
11 | GTATACCGAAAGGTGTAC (((.(((....))).))) | -27.6 kcal/mol | 51.6 °C
12 | GTATACCGAAAGGTTTAC (((.(((....))).))) | -27.5 kcal/mol | 43.3 °C
13 | GTATACGAAAGTACTAC ((((((....))).))) | -13.1 kcal/mol | 27.6 °C
14 | GTATAGCGAAAGCTCTAC (((.(((....))).))) | -17.3 kcal/mol | 39.7 °C
15 | GTATATGAAAATATAC ((((((....)))))) | -23.7 kcal/mol | 39.1 °C
16 | GTATATGGAAACATGTAC (((.(((....))).))) | -29.6 kcal/mol | 37.2 °C
17 | GTATCACGAAAGTGGTAC (((.(((....))).))) | -27.9 kcal/mol | 52.8 °C
18 | GTATCAGCGAAAGCTTAC (((..(((....)))))) | -8.4 kcal/mol | 26.3 °C
19 | GTATCCCCGAAAGGGTAC (((..(((....)))))) | -14.8 kcal/mol | 35.5 °C

Row | Sequence | folding enthalpy [1] | Tm [2]
20 | GTATCCCGAAAGGGGTAC (((.(((....))).))) | -38.2 kcal/mol | 55.6 °C
21 | GTATCCGAAAGGAAATAC ((((((....)))..))) | -16.8 kcal/mol | 31 °C
22 | GTATCCGAAAGGAGTTAC ((((((....)))..))) | -14.9 kcal/mol | 25.3 °C
23 | GTATCCGGAAACGAATAC ((((.((....)).)))) | -26.5 kcal/mol | 33.5 °C
24 | GTATCGCGAAAGCGTAC (((.(((....)))))) | -12.1 kcal/mol | 44.5 °C
25 | GTATGACGAAAGTCGTAC (((.(((....))).))) | -30.3 kcal/mol | 53.8 °C
26 | GTATGCCGAAAGGCTTAC (((.(((....))).))) | -19 kcal/mol | 50.6 °C
27 | GTATGCGAAAGCACATAC ((((((....)))..))) | -11.2 kcal/mol | 31.8 °C
28 | GTATGCGAAAGCACGTAC ((((((....)))..))) | -8.02 kcal/mol | 34.1 °C
29 | GTATGCGAAAGCACTAC ((((((....))).))) | -13.2 kcal/mol | 37.3 °C
30 | GTATGCGAAAGCATTAC ((((((....))).))) | -13.8 kcal/mol | 43.4 °C
31 | GTATGCGGAAACGCATAC (((((((....))))))) | -33.5 kcal/mol | 68.2 °C
32 | GTATGCGGAAACGTGTAC (((..((....))..))) | -30.2 kcal/mol | 39.4 °C
33 | GTATGGAAACATAC (((((....))))) | -23.5 kcal/mol | 43.4 °C
34 | GTATGGGCGAAAGCCTAC (((..(((....)))))) | -7.19 kcal/mol | 36.9 °C
35 | GTATGGGGAAACCCACAC ((.((((....)))).)) | -18.9 kcal/mol | 35.1 °C
36 | GTATGGGGAAACCTGTAC (((..((....))..))) | -17.1 kcal/mol | 32.2 °C
37 | GTATGGGGAAACTCATAC (((((.(....).))))) | -34.5 kcal/mol | 40.5 °C
38 | GTATGGGGAAACTCGTAC (((.(.(....).).))) | -11.6 kcal/mol | 29.1 °C
